Measurements as given in the M2OR odorant receptor database.

Legend:
Conditions in all cases: stereoisomer not certain
[1] = molecular target: T1, UniProt E9PZ66
T1 sequence (whole entry): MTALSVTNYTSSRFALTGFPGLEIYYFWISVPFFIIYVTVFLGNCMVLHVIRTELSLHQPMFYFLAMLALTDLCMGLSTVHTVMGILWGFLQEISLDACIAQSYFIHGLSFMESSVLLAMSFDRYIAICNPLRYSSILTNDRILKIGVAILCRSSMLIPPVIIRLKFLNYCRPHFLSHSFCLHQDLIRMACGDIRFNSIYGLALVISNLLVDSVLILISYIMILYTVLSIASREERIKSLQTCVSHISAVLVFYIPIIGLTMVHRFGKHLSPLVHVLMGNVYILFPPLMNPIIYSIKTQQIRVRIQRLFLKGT
Summary of the method: (§1)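 Values were gathered from published papers (main text and supplementary material), with extra details requested from the original authors when needed, and checked for typos and inconsistencies. Each receptor–molecule pair is called responsive (active) if the original authors judged the measured signal statistically different from baseline, and non-responsive (inactive) otherwise. Assay methods varied by source, often transient mammalian cell-line luciferase assays. Recorded details include cell line, G-protein, co-transfected protein and tags.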

[2] = molecular target: T2, UniProt E9Q4X7
T2 sequence (whole entry): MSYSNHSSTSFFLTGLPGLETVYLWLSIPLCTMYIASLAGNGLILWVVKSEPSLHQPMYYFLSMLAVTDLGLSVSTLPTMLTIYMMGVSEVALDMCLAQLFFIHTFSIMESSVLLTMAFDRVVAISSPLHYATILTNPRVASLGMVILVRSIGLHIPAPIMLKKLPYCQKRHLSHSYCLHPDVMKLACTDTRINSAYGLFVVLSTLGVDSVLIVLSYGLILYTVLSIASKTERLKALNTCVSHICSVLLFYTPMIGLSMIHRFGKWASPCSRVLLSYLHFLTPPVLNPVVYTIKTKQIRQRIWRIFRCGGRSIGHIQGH
Summary of the method: as §1

[3] = molecular target: T3, UniProt E9Q546
T3 sequence (whole entry): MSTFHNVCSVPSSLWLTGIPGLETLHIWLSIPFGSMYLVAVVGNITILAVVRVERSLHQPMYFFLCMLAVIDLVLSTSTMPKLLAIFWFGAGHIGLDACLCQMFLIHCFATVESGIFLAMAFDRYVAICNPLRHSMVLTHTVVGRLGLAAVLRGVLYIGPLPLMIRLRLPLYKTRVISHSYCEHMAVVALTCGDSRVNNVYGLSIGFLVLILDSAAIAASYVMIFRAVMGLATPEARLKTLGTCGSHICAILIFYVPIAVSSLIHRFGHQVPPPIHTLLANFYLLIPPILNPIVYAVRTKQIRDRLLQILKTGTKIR
Summary of the method: as §1

[4] = molecular target: T4, UniProt E9Q6Z7
T4 sequence (whole entry): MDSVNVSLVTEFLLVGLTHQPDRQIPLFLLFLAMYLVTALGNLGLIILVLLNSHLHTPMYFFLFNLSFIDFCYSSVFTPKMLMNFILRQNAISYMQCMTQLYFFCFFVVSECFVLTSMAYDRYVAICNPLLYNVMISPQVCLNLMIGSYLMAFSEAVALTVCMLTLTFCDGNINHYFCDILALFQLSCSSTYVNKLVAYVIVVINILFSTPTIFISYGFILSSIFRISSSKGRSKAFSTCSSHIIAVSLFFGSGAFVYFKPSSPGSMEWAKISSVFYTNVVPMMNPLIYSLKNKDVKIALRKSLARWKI
Summary of the method: as §1

[5] = molecular target: T5, UniProt K7N609
T5 sequence (whole entry): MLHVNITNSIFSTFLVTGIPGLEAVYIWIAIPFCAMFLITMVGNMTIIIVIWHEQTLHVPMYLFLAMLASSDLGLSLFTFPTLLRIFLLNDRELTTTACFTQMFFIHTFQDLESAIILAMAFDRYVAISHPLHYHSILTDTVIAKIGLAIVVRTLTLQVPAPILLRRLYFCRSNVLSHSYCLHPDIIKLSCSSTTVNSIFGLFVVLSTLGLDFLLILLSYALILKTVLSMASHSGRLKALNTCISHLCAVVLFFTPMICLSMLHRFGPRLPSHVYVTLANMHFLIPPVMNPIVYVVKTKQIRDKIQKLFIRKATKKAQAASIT
Summary of the method: as §1

[6] = molecular target: T6, UniProt E9QAT7
T6 sequence (whole entry): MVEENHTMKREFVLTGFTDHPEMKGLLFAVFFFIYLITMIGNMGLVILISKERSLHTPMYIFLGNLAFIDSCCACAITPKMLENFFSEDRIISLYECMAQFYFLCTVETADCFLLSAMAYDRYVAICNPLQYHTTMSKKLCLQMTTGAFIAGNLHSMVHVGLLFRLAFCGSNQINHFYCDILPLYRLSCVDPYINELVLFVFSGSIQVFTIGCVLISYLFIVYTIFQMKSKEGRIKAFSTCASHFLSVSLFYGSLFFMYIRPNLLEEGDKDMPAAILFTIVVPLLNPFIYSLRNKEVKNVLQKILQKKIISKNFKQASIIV
Summary of the method: as §1

[7] = molecular target: UniProt E9Q891
Summary of the method: as §1

[8] = molecular target: UniProt K7N5T5
Summary of the method: as §1

[9] = molecular target: T7, UniProt E9Q9Z6
T7 sequence (whole entry): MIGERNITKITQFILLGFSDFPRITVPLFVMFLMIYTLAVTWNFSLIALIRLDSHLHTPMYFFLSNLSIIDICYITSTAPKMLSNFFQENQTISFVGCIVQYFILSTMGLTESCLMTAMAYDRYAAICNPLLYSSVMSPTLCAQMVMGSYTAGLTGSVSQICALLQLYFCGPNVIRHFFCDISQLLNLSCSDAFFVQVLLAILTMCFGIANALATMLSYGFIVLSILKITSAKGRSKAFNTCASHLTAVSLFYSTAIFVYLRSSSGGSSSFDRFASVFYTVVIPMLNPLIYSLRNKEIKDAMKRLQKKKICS
Summary of the method: as §1

Measured: odorant receptor agonist call

UniProt K7N5T5, sequence (K7N5T5 as listed by the source): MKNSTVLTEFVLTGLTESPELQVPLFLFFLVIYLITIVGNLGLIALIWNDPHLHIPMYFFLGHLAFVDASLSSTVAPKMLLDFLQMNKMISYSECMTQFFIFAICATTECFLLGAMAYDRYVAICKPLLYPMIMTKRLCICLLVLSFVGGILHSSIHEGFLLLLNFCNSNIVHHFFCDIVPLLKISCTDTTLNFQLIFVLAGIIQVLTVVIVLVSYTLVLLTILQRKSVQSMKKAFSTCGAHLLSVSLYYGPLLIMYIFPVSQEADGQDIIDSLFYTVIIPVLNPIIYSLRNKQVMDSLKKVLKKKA
UniProt E9Q891, sequence (E9Q891 as listed by the source): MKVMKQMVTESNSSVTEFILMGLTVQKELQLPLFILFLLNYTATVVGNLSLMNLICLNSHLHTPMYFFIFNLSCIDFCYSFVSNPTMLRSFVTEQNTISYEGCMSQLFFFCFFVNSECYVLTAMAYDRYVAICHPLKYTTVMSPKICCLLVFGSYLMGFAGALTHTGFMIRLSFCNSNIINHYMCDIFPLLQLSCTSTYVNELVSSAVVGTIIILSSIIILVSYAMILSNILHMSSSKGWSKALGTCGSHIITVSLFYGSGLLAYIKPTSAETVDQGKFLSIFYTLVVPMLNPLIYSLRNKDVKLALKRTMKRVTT

O=C(O)CCCCCCCCC(=O)O
inactive: [1] | [2] | [3] | [4]

CCCCOC=O
inactive: [1] | [2] | [3] | [4] | [5]

CCC(C)c1nccnc1OC (stereo not given)
inactive: [1] | [2] | [3] | [4] | [6]

COc1nccnc1C
inactive: [1] | [2] | [3] | [4]

CC(C)=CCCC(C)=CCOC(=O)C(C)C
inactive: [1] | [2] | [3] | [4]

O=C1CCOc2ccccc21
active: [7]
not listed: [6] | [9]
inactive: all other assays above

CCc1ncc(C)nc1CC
inactive: [1] | [2] | [3] | [4]
active: [6]

CCCCCCOC(C)=O
inactive: [1] | [2] | [3] | [4] | [5]

COc1nccnc1C(C)C
inactive: [1] | [2] | [3] | [4] | [6]

CC1CC=CCCCCCCCCCC(=O)C1 (stereo not given)
inactive: [1] | [2] | [3] | [4]
active: [9]

CCN(CC)CC
inactive: [1] | [2] | [3] | [4]

c1ccc2ncccc2c1
inactive: [1] | [2] | [3] | [4]

CCCCCC=CCCC=O
inactive: [1] | [3] | [4]
active: [2]

C=C(C)C1CCC2(C)OC2C1 (stereo not given)
inactive: [1] | [2] | [3] | [4]

C=CCOC(=O)CCCCCC
inactive: [1] | [2] | [3] | [4] | [5]

C=C(CC)CCCC(C)(C)O
inactive: [1] | [2] | [3] | [4]

COc1cnccn1
inactive: [1] | [2] | [3] | [4] | [6]

CC(=O)C=CC1=C(C)CCCC1(C)C
inactive: [1] | [2] | [3] | [4]

CCCO
inactive: [1] | [2] | [3] | [4]

CCOC(=O)C(C)CC (stereo not given)
inactive: [1] | [2] | [3] | [4]

Cc1ccc2c(c1)OCC(=O)CO2
inactive: [1] | [2] | [3] | [4]

CCCCCCC(C)=O
inactive: [1] | [2] | [3] | [4] | [5]

CCCCCCCCCC=CC=O
inactive: [1] | [2] | [3] | [4]

C=CC(=O)CCCCC
inactive: [1] | [2] | [3] | [4]

CCCC=O
inactive: [1] | [2] | [3] | [4]

C1CCOC1
inactive: [1] | [2] | [3] | [4]

CCc1ccc(O)cc1
inactive: [1] | [2] | [3] | [4]

O=C(OCc1ccccc1)c1ccccc1O
inactive: [1] | [2] | [3] | [4]

CC=C(C)C=O
inactive: [1] | [2] | [3] | [4]

CNc1ccccc1C(=O)OC
inactive: [1] | [2] | [3] | [4]

CCCCCCCCCCO
inactive: [1] | [2] | [3] | [4] | [5]

CCC(C(=O)O)c1ccccc1 (stereo not given)
inactive: [3] | [5]

CCOC(=O)C(C)C
inactive: [1] | [2] | [3] | [4] | [5]

CCC(=O)O
inactive: [1] | [2] | [3] | [4] | [5]

CCCCOC(=O)C(C)OC(=O)CCC (stereo not given)
inactive: [3] | [5]

CC12CCC(CC1=O)C2(C)C (stereo not given)
inactive: [1] | [2] | [3] | [4] | [5]

CC(C)=CCCC(C)=CCO
inactive: [1] | [2] | [3] | [4] | [5]

CC(C)=CCCC(C)CCO (stereo not given)
inactive: [1] | [2] | [3] | [4] | [5]

CCCCCC(=O)CC
inactive: [1] | [2] | [3] | [4] | [5]

CCCCCCCCS
inactive: [1] | [2] | [3] | [4] | [5]

CCCCCCCCC(=O)O
inactive: [1] | [2] | [3] | [4] | [5]

CCC(=O)C(=O)CC
inactive: [1] | [2] | [3] | [4] | [5]

CCCCC(C)=O
inactive: [1] | [2] | [3] | [4] | [5]

COc1cc(C(=O)O)ccc1O
inactive: [1] | [3] | [4]
active: [2] | [5]

CC(=O)Oc1ccccc1
inactive: [1] | [2] | [3] | [4] | [5]

O=c1ccc2ccccc2o1
active: [7]
inactive: [3] | [8] | [5]

O=C1Cc2ccccc2O1
inactive: [1] | [2] | [3] | [4] | [5]

C=C(C)C1CCC(C)C(=O)C1 (stereo not given)
inactive: [1] | [2] | [3] | [4] | [5]

CCCCC(=O)CC
inactive: [1] | [2] | [3] | [4] | [5]

CCCCCC=O
inactive: [1] | [2] | [3] | [4] | [5]

CCCCCCCC(C)=O
inactive: [1] | [2] | [3] | [4] | [5]
